Data on one compound can be found in ChEMBL document CHEMBL2150901, “Synthesis and biological activity of tricyclic cycloalkylimidazo-, pyrimido- and diazepinopurinediones” (Eur J Med Chem, 2011).

Broadly, the Kb is the affinity of an antagonist, worked out from how it opposes an agonist. As usually defined, the Ki is the dissociation constant of the complex between target and ligand, obtained from inhibition or displacement.

Each structure is given as a SMILES string. Calls of active or inactive are those of the source. The calls are words filed in the database; no cut-off is given here. Some results are limits rather than exact numbers.

For data set [1], the species on record is Rattus norvegicus. Description: Selectivity ratio of Ki for adenosine A1 receptor in rat brain cortical membrane to Ki for adenosine A2A receptor in rat brain striatal membrane. It is filed as cell membranes. In outline: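 Ki ratios from radioligand competition binding. Rat A1 used brain cortical membranes and rat A2A used brain striatal membranes. Human A1 and A2A used membranes of CHO cells expressing the receptors. A1 radioligand [³H]CCPA; A2A radioligand [³H]MSX-2. Potent compounds were tested at 6–7 concentrations spanning 3 orders of magnitude.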

Data set [2] deals with Rattus norvegicus. The data set is described as follows: Anticonvulsant activity in Sprague-Dawley albino rat assessed as protection against maximal electroshock-induced seizures at 30 mg/kg, po after 4 hrs. It counts as functional, organism-based. Further details: dose 30 mg/kg. In outline:
(§1)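 Male Sprague-Dawley albino rats (100–150 g), groups of 4. Oral suspension in 0.5% methylcellulose/water. Protection assessed by maximal electroshock or subcutaneous pentylenetetrazole; motor impairment by rotorod. Time points 0.25–4 h. Value is protected (or toxic)/tested animals.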
In general terms: In the maximal electroshock model the usual endpoint is tonic extension of the hind limbs.

The subject of data set [3] is Mus musculus. Description: Anticonvulsant activity in F1 albino mouse assessed as protection against maximal electroshock-induced seizures at 300 mg/kg, ip after 4 hrs. It is filed as functional, organism-based. Further details: dose 300 mg/kg. Summed up: (§2)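 Male albino F-1 mice (18–25 g), groups of 1–5 (rotorod 2–8). Compound given ip as a suspension in 0.5% methylcellulose at 30, 100 and 300 mg/kg. Seizures by maximal electroshock or subcutaneous pentylenetetrazole; neurotoxicity by rotorod. Read at 0.5 and 4 h, with some at 0.25, 1 and 2 h. Value is the minimum active dose, with protected (or toxic)/tested animals.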

For the next data set, the target named is Adenosine receptor A2a (Homo sapiens, UniProt P29274). The data set is described as follows: Antagonist activity human recombinant adenosine A2A receptor expressed in CHO cells assessed as inhibition of NECA-mediated [3H]cAMP accumulation after 15 mins by liquid scintillation counting. It counts as functional, cell-based. In outline:
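Stably transfected CHO cells (human A2A), 200,000 cells/well, washed and preincubated 2 h at 37 °C in HBSS (pH 7.3) with 1 U/ml adenosine deaminase. Ro20-1724 (final 40 µM) added for 15 min. NECA dilutions ± a single test concentration in HBSS with 5% DMSO, in triplicate, for 15 min. Hot-lysis; cAMP quantified by [3H]cAMP competition against a standard curve; three separate experiments.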

Data set [4] concerns Mus musculus. The data set is described as follows: Anticonvulsant activity in F1 albino mouse assessed as protection against maximal electroshock-induced seizures at 100 mg/kg, ip after 0.25 hrs. It is filed as functional, organism-based. Set-up: dose 100 mg/kg. Summed up: as §2
Data set [5] deals with Rattus norvegicus. Description: Anticonvulsant activity in Sprague-Dawley albino rat assessed as protection against subcutaneous pentylenetetrazole-induced seizures at 50 mg/kg, po after 2 hrs. It is filed as functional, organism-based. Set-up: dose 50 mg/kg. Summed up: as §1
Data set [6] concerns Mus musculus. The data set is described as follows: Neurotoxicity in F1 albino mouse assessed as minimal motor impairment at 300 mg/kg, ip after 0.25 hrs by rotorod test. It counts as toxicity, organism-based. Further details: dose 300 mg/kg, route intraperitoneal. As to conditions: in vivo. In outline:
as §2
A general note: Falling from the rotarod earlier than controls is read as motor impairment.

In data set [7] the test system is Rattus norvegicus. Description: Neurotoxicity in Sprague-Dawley albino rat assessed as minimal motor impairment at 30 mg/kg, po after 4 hrs by rotorod test. It is filed as toxicity, organism-based. Further details: dose 30 mg/kg, route oral. The following applies: in vivo. In outline:
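Male Sprague-Dawley albino rats (100–150 g), groups of 4, dosed orally with a suspension in 0.5% methylcellulose/water. Neurotoxicity was scored as minimal motor impairment on the rotorod at 0.25, 0.5, 1 and 4 h. Results are reported as animals showing toxicity per animals tested.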

Data set [8] relates to Rattus norvegicus. The data set is described as follows: Anticonvulsant activity in Sprague-Dawley albino rat assessed as protection against maximal electroshock-induced seizures at 30 mg/kg, po after 0.5 hrs. It is filed as functional, organism-based. Further details: dose 30 mg/kg. Summed up: as §1
Data set [9] relates to Mus musculus. Description: Anticonvulsant activity in F1 albino mouse assessed as protection against maximal electroshock-induced seizures at 300 mg/kg, ip after 1 hr. It is filed as functional, organism-based. Set-up: dose 300 mg/kg. Summed up: as §2
In data set [10] the test system is Rattus norvegicus. The data set is described as follows: Anticonvulsant activity in Sprague-Dawley albino rat assessed as protection against maximal electroshock-induced seizures at 30 mg/kg, po after 1 hr. Set-up: dose 30 mg/kg. It counts as functional, organism-based. Summed up:
as §1

The test system of data set [11] is Rattus norvegicus. Description: Anticonvulsant activity in Sprague-Dawley albino rat assessed as protection against subcutaneous pentylenetetrazole-induced seizures at 50 mg/kg, po after 0.5 hrs. It is filed as functional, organism-based. Further details: dose 50 mg/kg. In outline: as §1
Data set [12] relates to Rattus norvegicus. Description: Neurotoxicity in Sprague-Dawley albino rat assessed as minimal motor impairment at 30 mg/kg, po after 0.25 hrs by rotorod test. It is filed as toxicity, organism-based. Further details: dose 30 mg/kg, route oral. The following applies: in vivo. Summed up: as §1
A further data set addresses T1, Adenosine receptor A3 (Homo sapiens, UniProt P0DMS8).
T1 sequence (P0DMS8 whole entry): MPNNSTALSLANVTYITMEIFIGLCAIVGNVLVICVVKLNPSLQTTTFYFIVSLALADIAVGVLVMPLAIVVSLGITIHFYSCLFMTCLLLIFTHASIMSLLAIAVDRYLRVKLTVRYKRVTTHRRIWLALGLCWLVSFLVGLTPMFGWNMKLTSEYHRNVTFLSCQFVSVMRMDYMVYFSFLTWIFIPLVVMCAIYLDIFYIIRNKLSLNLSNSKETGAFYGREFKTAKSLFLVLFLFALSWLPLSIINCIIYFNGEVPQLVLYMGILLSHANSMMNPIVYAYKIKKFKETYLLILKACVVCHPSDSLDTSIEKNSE
The data set is described as follows: Displacement of [3H]PSB-11 from human recombinant adenosine A3 receptor expressed in CHO cells. It counts as cell-based. For orientation: In a radioligand displacement assay an active substance lowers the binding of a labelled ligand.

Sequence of Adenosine receptor A2a (P29274 whole entry): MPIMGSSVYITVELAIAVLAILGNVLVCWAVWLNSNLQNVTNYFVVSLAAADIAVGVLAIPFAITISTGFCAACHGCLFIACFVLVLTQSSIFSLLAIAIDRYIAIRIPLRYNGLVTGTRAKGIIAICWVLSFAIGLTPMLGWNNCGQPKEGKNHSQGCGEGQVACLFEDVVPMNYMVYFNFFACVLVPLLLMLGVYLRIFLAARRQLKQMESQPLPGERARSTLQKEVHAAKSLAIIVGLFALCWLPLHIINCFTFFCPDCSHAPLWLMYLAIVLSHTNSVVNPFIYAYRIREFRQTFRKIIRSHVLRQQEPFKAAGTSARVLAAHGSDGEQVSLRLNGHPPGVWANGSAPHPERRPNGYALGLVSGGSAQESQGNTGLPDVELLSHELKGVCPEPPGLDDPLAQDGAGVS

`Cn1c(=O)c2c(nc3n2CCCN3CC2CC2)n(C)c1=O`: the Ratio Ki in the data set listed under Rattus norvegicus [1] was 2. Moreover, the result in the data set on Rattus norvegicus [2], with Mus musculus [3], in the data set with Rattus norvegicus [5], in the data set with Rattus norvegicus [8], with Mus musculus [9] and with Rattus norvegicus [10] was inactive. The outcome in the data set on Rattus norvegicus [11] was inactive. Also, at Adenosine receptor A2a, the Kb was 220 nM. In the data set on Mus musculus [4], the outcome was Active. Also, the Activity entry in the data set on Mus musculus [6], in the data set on Rattus norvegicus [7] and with Rattus norvegicus [12] was “Non-toxic” each time. In addition, the inhibition constant (Ki) at Adenosine receptor A3 is more than 10000 nM.
